From PubChem
Shown are actives, neighbours in structure and some others; about 3% of the full set was active somewhere.
Lipid droplet: inhibitors of hepatocyte lipid droplet formation, primary screen, imaging, high-throughput imaging, BODIPY stain | AML12 mouse hepatocytes, oleate lipid droplets | actives 0.4% (n = 240,000) | AID 1656, 2009 | inhibition, % at 6.5 µM;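 active means lipid droplet intensity inhibited by at least 50%, with more than 500 cells counted; inconclusive means wells with under 300 cells, treated as cytotoxic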
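Assay system: AML12 hepatocytes (mouse); Probe or stimulus: oleic acid at 100 µM to induce lipid droplet formation; Dosing: compound at 6.5 µM only; Schedule: compound with oleate, overnight; Detection: fluorescence imaging, 20x objective, two fields per well; Measure: % inhibition of lipid droplet signal.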
JMJD2C inh: inhibitors of GASC-1 histone demethylase, primary screen, biochemical, fluorescence, DELFIA europium; Lysine-specific demethylase 4C (Homo sapiens), Q9H3R0; GST-JMJD2C(1-420) H3K9me3 demethylation; inhibition, % at 2.35 µM; actives 0.069% (n = 330,000);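 active means more than half of a compound's replicate wells show inhibition beyond 50%, single wells judged on their own value; inconclusive means some, but no more than half, of replicates pass 50% inhibition; inactive means no replicate passes 50% inhibition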;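 further: signal counts dimethyl H3K9 product captured on neutravidin plate; 0% = median of DMSO wells and 100% = 0.3 times that DMSO median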
aDG glyco up: activators of alpha-DG glycosylation, primary screen, uHTS, Pro5-aDG cells, AlphaScreen; activation, % at 10 µM; actives 0.22% (n = 360,000); alpha-DG glycosylation AlphaScreen (IIH6); 0% Pro5, 100% B10-LARGE cell signal; AID 624168, 2012;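 active means activation of at least 8% versus controls, or a plate z-score of at least 8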;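 further: Pro5 are CHO cells carrying HIG-tagged alpha-DG that lacks glycosylation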
GRIN3A LBD mod: binders of NR3A ligand-binding domain, primary screen, biophysical, differential scanning fluorimetry, uHTS. Glutamate receptor ionotropic, NMDA 3A (GRIN3A) ligand-binding domain. NR3A LBD differential scanning fluorimetry, Tm shift; 0% = protein alone, 100% = glycine-bound protein. Tm shift relative to glycine control, % at 25 µM. actives 2.5% (n = 340,000). AID 1259313, 2017;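 active means melting temperature shift of at least 10% of the positive control shift, at one fixed dose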
GC-B act: human GC-B receptor activators, primary screen, HEK293 GC-B cells, cGMP TR-FRET, EC30 CNP; 0% at EC30 CNP, 100% saturating CNP; actives 0.11% (n = 370,000); Atrial natriuretic peptide receptor 2 (Homo sapiens), P20594; activation, % at 10 µM;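 active means activation at 10 µM reaching about 35% in either raw or pattern-adjusted values, limit read from the data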
NPR1 activator: GC-A stimulated cGMP production enhancers – HEK293 GC-A cells, cGMP TR-FRET, EC30 ANP, primary screen; Atrial natriuretic peptide receptor 1 (Homo sapiens), P16066; 0% at EC30 ANP, 100% saturating ANP; activation, % at 10 µM; actives 0.14% (n = 370,000); in the data active means activation above about 40%
Numbers without * were called inactive; ? = inconclusive; nt = not tested or not shown.

SMILES | Lipid droplet | JMJD2C inh | aDG glyco up | GRIN3A LBD mod | GC-B act | NPR1 activator
COC(=O)c1cc(-c2ccc(C(C)(C)C)cc2)c(=O)n2c1CCC2 | nt | nt | nt | nt | 1 | -1
Cc1ccc(-n2c(SCC(=O)N/N=C/C=C\c3ccccc3[N+](=O)[O-])nnc2-c2ccccc2)cc1 | nt | nt | nt | nt | -23 | -4
CCOC(=O)c1cc(-c2csc(COc3ccc(Cl)cc3)n2)on1 | -4 | 3 | 0 | -2 | -4 | 58*
Cc1ccc(N(CC(=O)NCc2ccc(F)cc2)S(=O)(=O)c2c(C)n[nH]c2C)cc1 | -4 | 14 | 1 | -5 | 0 | -1
COC(CNC(=O)[C@H](Cc1ccccc1)NC(C)(C)C(=O)NC1CCCCC1)OC | nt | nt | nt | nt | -9 | -5
CC(=O)N1C[C@@H](CO)[C@@H](N(C)C(=O)C(C)(C)C)C[C@H]1c1ccccc1 | nt | nt | 0 | nt | -5 | 4
O=C(Nc1ccccc1Cc1ccccc1)c1ccccc1NS(=O)(=O)c1ccc(Cl)s1 | -41 | -13 | 1 | 34* | 7 | 3
N#CCCN(C(=O)COC(=O)c1cc(=O)[nH]c2ccccc12)c1ccccc1 | nt | 3 | 0 | 2 | 4 | 2
COc1ccc(N2CCN(CCCNC(=O)CCc3cccc(F)c3)CC2)cc1 | nt | nt | nt | nt | 4 | 3
Cc1ccc(NC(=O)Nc2ccc3c(c2)OCO3)c(Br)c1 | 5 | 19 | 0 | 19* | -5 | 3
COC(=O)[C@H](C)N(Cc1cn(Cc2ccccc2)nn1)S(=O)(=O)c1ccccc1Br | nt | nt | nt | nt | 6 | 2
O=c1c(O)c(-c2ccc(O)c(O)c2)oc2cc(O)cc(O)c12 | 21 | -52 | 0 | 22* | -9 | 2
CC1CC(C)CN(S(=O)(=O)c2ccc(C(=O)N3CCOCC3)cc2)C1 (stereo unspecified) | 5 | -3 | 0 | 2 | 1 | 4
O=C(Nc1nc2ccc(Cl)cc2s1)c1ccc(N2CCCCC2)c([N+](=O)[O-])c1 | 26 | 3 | 0 | 15* | -3 | 1
Cc1ccc(-c2cc(-c3ccccc3Cl)[nH]n2)c(O)c1 | -10 | -7 | 0 | 12* | -4 | 6
COC(=O)Nc1nc(C)c(C(=O)N(C)C)s1 | nt | -7 | 0 | 1 | 7 | 3
COc1cc2c(cc1NC(=O)c1ccc(C(C)(C)C)cc1)CCCC2 | nt | -22 | 0 | 1 | 0 | -8
Cn1c(=N)n(CC(=O)c2ccc(Br)s2)c2ccccc21 | 18 | -4 | 13* | 2 | -12 | -4
COc1cc(C2c3c([nH]c(=O)[nH]c3=O)Nc3ccc4ccccc4c32)cc(OC)c1OC (stereo unspecified) | 3 | 12 | 0 | 30* | -4 | -12
O=C(CCN1CCC(c2ccccc2)C1)c1ccccc1 (stereo unspecified) | nt | -8 | 0 | 2 | -2 | 59*
CC(C)(C)c1ccc2c(c1)C(=O)c1ccccc1C2=O | 0 | 5 | 0 | 24* | -7 | -9
O=C(COC(=O)c1cccc(S(=O)(=O)N2CCCC2)c1)Nc1ccc(Cl)cc1 | nt | nt | 0 | nt | 97* | 0
CCC/C(=C1/c2ccccc2C(=O)N1c1ccccc1)c1c(C)noc1C | nt | nt | nt | nt | 1 | -3
O=[N+]([O-])c1cccc(/C=C/c2ccc3cccc(O)c3n2)c1 | -2 | -37 | 0 | 7 | 0 | -3
CCOc1ccc(N(CC(=O)Nc2cccnc2)S(=O)(=O)c2ccc(C)cc2)cc1 | nt | 82 | 0 | 16* | 5 | -2
SMILES | Lipid droplet | JMJD2C inh | aDG glyco up | GRIN3A LBD mod | GC-B act | NPR1 activator
O=C(Nc1ccc(N2C(=O)C3CCCCC3C2=O)cc1Cl)c1cccs1 (stereo unspecified) | 1 | -7 | 0 | 18* | 0 | 7
Cc1cccc(NC2=C(NC(=O)c3ccccc3)C(=O)c3ccccc3C2=O)c1 | -2 | 2 | 3 | 19* | -2 | -6
COc1cc2c(cc1OC)C(C)N(C(=O)Cc1ccc(C(F)(F)F)cc1)CC2 (stereo unspecified) | -17 | -13 | 0 | 2 | 4 | -2
COc1ccc(Cn2nnnc2C(CC(C)C)N2CCN(c3ccccc3)CC2)cc1 (stereo unspecified) | nt | -1 | 0 | 18* | -4 | -4
O=C1c2ccccc2-c2ccc(P(=O)(O)O)cc21 | nt | nt | nt | nt | 0 | 3
COc1cc(OC)cc(C(=O)Nc2nc3ccc(S(C)(=O)=O)cc3s2)c1 | 2 | -4 | -1 | -27 | 1 | 1
C=C(C)CNC(=S)NNC(=O)CCn1c2cc(Cl)ccc2c2ccc(Cl)cc21 | -24 | 3 | 0 | 16* | -3 | -8
Cc1ccc(NC(=O)CSc2ccccc2NC(=O)c2ccccc2)cc1Cl | -18 | 13 | 0 | 1 | -7 | -6
CCOc1ccc(S(=O)(=O)N(C)C)cc1-c1nc2c(C(C)(C)C)nn(C)c2c(=O)[nH]1 | 15 | -3 | 0 | -6 | 68* | 58*
Cc1cccc(N=Cc2[nH]c3ccc(Br)c(Cl)c3c2O)c1 | 11 | -10 | 6 | 4 | -5 | -9
COc1cccc(C(=O)N(CCN2CCOCC2)Cc2ccc(OC)c(OC)c2)c1 | nt | nt | nt | nt | -7 | 3
O=C(C1=C(O)C(=O)N(c2ncccn2)C1c1ccc(Cl)cc1)c1ccco1 (stereo unspecified) | nt | -14 | 0 | -1 | -4 | 1
CCOC(=O)CC[C@@]1(C(=O)OCC)C[C@@H](CC(=O)N2CCN(C(=O)c3ccco3)CC2)C(=O)N2CCCC=C21 | nt | nt | nt | nt | 1 | -1
COc1ccc(S[C@]2(C(=O)N3CCN(C(C)=O)CC3)CC(=O)N(C(=O)c3ccccc3)[C@@H]2c2ccc(OC)cc2)cc1 | nt | nt | nt | nt | -13 | -11
O=C(/C=C/c1cccs1)c1ccc([N+](=O)[O-])cc1 | -1 | 15 | 0 | 1 | -7 | 6
O=C1c2ccccc2C(=O)c2cc(N3CCCCC3)ccc21 | nt | nt | 0 | 38* | -4 | -4
O=C(COc1c(F)c(F)c(C(F)(F)F)c(F)c1F)Nc1ccc(N2CCOCC2)c(Cl)c1 | -2 | 3 | 1 | 11* | 0 | -4
CCN(Cc1nc2ccccc2c(=O)[nH]1)C(=O)COc1ccccc1Cc1ccccc1 | nt | nt | 0 | 11* | -7 | -2
N#Cc1c(N)nc2c(c1-c1ccncc1)CCCC2 | nt | 6 | 0 | 1 | 1 | -1
Cc1ccc(-c2nc3ccccc3o2)cc1NC(=O)c1ccc2c(c1)OCO2 | -4 | 7 | 0 | 0 | -1 | 12
O=C(Cc1cccs1)Nc1nc2c(ccc3ccccc32)s1 | -1 | -16 | 0 | 11* | -4 | 5
